NR2E3 ag-1: NR2E3 (human) agonism; Q9Y5X4; GST-NR2E3/biotin-RetCOR TR-FRET, 1536-well; inhibition of corepressor binding, % at 4.78 µM; 0.12% of 320,000 active; AID 2300;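 active = percent inhibition above the cutoff of mean plus 3 SD of all tested compounds, set per screening campaign, cut at about 20% in these data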
Target sequence (Q9Y5X4 whole entry, looked up): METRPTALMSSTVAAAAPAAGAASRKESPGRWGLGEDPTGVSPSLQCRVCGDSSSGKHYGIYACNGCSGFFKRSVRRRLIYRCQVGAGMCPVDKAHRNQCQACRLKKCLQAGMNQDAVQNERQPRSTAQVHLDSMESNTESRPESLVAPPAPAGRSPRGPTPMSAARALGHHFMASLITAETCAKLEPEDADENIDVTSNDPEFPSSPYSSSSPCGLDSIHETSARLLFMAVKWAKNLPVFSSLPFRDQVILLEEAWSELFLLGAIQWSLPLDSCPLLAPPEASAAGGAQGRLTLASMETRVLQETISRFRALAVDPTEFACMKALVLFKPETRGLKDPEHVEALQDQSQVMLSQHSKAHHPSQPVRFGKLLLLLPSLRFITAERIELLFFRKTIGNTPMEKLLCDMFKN
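Test system – NR2E3–RetCOR corepressor complex · Quantity – NR2E3 fusion 1.35 nM · Buffer or medium – Tris pH 7.5 · Incubation – Compound–protein incubation for 5 h at 4 °C · Technique – TR-FRET, Eu(K)-anti-GST donor, streptavidin-D2 acceptor, ex 340, em 617/671 nm · Evaluation – percent inhibition of 671/617 nm emission ratio versus biotin and DMSO controls · Plate – 1536-well format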
PG9 Ab binder: PG9 antibody binding by small molecule; 0.43% of 360,000 active; TR-FRET gp120-PG9 antibody binding; AID 624416; inhibition, % at 6.7 µM; in the data active = inhibition above about 8.5%
NR2E3 ag-2: activates human NR2E3 receptor; Q9Y5X4; CHO-S Gal4-NCOR/VP16-NR2E3 two-hybrid, luciferase; inhibition of corepressor binding, % at 3.98 µM; 0.35% of 360,000 active;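 active = inhibition above the mean of all tested compounds plus 3 SD, cut at about 70% in these data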;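 also: higher means lower luciferase signal from less NR2E3 corepressor binding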
Rev-erbA mod: modulators of human Rev-erb alpha DNA binding; P20393; Rev-erbα–FITC-DNA binding, fluorescence polarization, 90 min; activity, % at 10 µM; 0.79% of 370,000 active; AID 1259318;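 active = activity above about 14%, limit read from the data; passing the limit was not always enough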
NR1D1 mod conf: Rev-erb alpha (human) modulation, hit confirmation; shares compounds with Rev-erbA mod; Rev-erb alpha FITC-DNA binding, fluorescence polarization, 90 min; activation, % at 25 µM; 61% of 3,000 active; AID 1259319;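 active = activation at or above a set limit, or at least 3 SD above the negative control mean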
RORg counter: counter-screen for Rev-erb alpha modulators: RORgamma DNA binding | shares compounds with Rev-erbA mod | IC50, µM | 8% of 910 active | purified RORgamma protein-FITC-DNA binding, fluorescence polarization;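 active = Compounds whose fitted half-maximal concentration for disrupting protein-DNA binding is below 10 micromolar; the record names Rev-erb in its text, so the target is in doubt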
Numbers stand for hits; i = inactive; nt = no result given. In the library only some 1.5% were active in any assay of this set; here they are far more common.

SMILES	NR2E3 ag-1	PG9 Ab binder	NR2E3 ag-2	Rev-erbA mod	NR1D1 mod conf	others
O=C(O)c1sccc1SCc1ccc(Cl)c(Cl)c1	i	i	i	i	nt
CC(C)=CCC/C(C)=C/Cc1c(O)ccc(C(=O)/C=C/c2ccc(O)cc2)c1O	i	i	i	i	nt
COc1ccccc1C(=O)Nc1cccc(NC(=O)c2ccccc2OC)n1	i	i	i	23	i
FC(F)(F)c1ccccc1Cn1ccc2ccc(-c3ccc4ccn(Cc5ccccc5)c4c3)cc21	nt	nt	nt	i	nt
CCOC(=O)c1c(C)nc2sc3c(=O)n(-c4ccc(C(C)=O)cc4)cnc3c2c1-c1ccc(OC)cc1	i	i	i	30.7	18.5
N#C/C(=C\c1ccc(N2CCOCC2)o1)C(=O)NCCc1ccccc1	i	i	i	i	nt
COc1ccc(-c2ccc3sc4ccccc4c(=O)c3c2)cn1	i	i	i	58.0	61.1	RORg counter=i
O=[N+]([O-])c1ccc(NCCCN2CCC(C(O)(c3ccccc3)c3ccccc3)CC2)cc1	nt	nt	nt	i	nt
O=C(NCCc1nc2ccccc2n1C/C=C/c1ccccc1)C1CCCCC1	nt	nt	nt	i	nt
CC(=O)NC(c1ccc(F)c(F)c1)c1nc(-c2ccc(F)c(Cl)c2)cs1 (stereo not given)	nt	i	i	42	i
Cc1ccc(N(C)c2nc(N)nc(N)c2N=O)cc1	nt	i	nt	i	nt
Cc1nc(N2CCN(C)CC2)c2c(C)c(C(=O)Nc3ccc(C)c(F)c3)sc2n1	i	i	i	i	nt
COc1ccc(CC(=O)Nc2c(C(N)=O)oc3ccccc23)cc1OC	i	i	i	i	nt
Cc1ccc(OCC(=O)Nc2ccc(Cl)cc2)c(-n2nc3ccccc3n2)c1	i	i	i	68.5	i
O=C(CCc1c[nH]c2ccccc12)NCCc1ccc(Cl)cc1	i	i	i	37.2	35.6	RORg counter=i
Cc1ccc(OCC(C)CN2CCC(C(O)(c3ccccc3)c3ccccc3)CC2)cc1 (stereo not given)	nt	nt	nt	i	nt
O=C(COc1ccc2ccccc2c1)NNC(=O)Cc1ccccc1	i	i	i	35	29
O=C(Nc1ccc2oc(-c3ccccc3F)nc2c1)c1ccc2c(c1)OCCO2	i	i	i	15.0	i
CSc1nnc2c3ccccc3n(CCc3ccccc3)c2n1	i	i	i	i	nt
CC1(C)S[C@@H]2[C@@H](N3C(=O)[C@@H](c4ccccc4)NC3(C)C)C(=O)N2[C@H]1C(=O)O	nt	nt	nt	i	nt
Cc1cc(N2CCOCC2)n2nc(C(F)(F)F)c(-c3ccccc3)c2n1	nt	i	i	28	i
C=CCN1C=CC(=CC=C(C#N)C#N)C=C1	i	i	i	32.0	21.5
O=C1CCC(CNc2ccccc2)N1c1ccccc1 (stereo not given)	nt	nt	nt	i	nt
COc1cccc(OC)c1-c1nn2c(-c3cc(-c4ccccc4)n[nH]3)nnc2s1	i	i	i	65	83	RORg counter=i
O=C1CCC[C@H]2Cc3nc4cccc(Cl)c4cc3C[C@]23CCCN13	nt	nt	nt	i	nt
SMILES	NR2E3 ag-1	PG9 Ab binder	NR2E3 ag-2	Rev-erbA mod	NR1D1 mod conf	others
O=C(c1cc([N+](=O)[O-])ccc1N1CCOCC1)N1CCCCC1	i	i	i	i	nt
CC1CCC2(CCC(=O)N2CCCOC(=O)c2ccccc2)CC1 (stereo not given)	nt	nt	nt	i	nt
O=C1NC(=O)c2c(Br)c(Br)c(Br)c(Br)c21	nt	i	i	395	442	RORg counter=7.5
COC(=O)[C@]12CCCCC=C1N(Cc1cccc3ccccc13)C(=O)[C@H](CC(=O)NCc1cccs1)C2	nt	i	i	16.1	i
CN(C)c1ccc(/C=C(\C#N)C(=O)OCC(=O)N(C)C2CCS(=O)(=O)C2)cc1 (stereo not given)	i	i	i	20	16
Cc1cc(N2CCOCC2)n2nc(C)c(-c3ccc(Cl)cc3)c2n1	i	i	i	26	i
COc1ccc(Cl)cc1-c1cc(C(=O)Nc2ccc(F)cc2)[nH]n1	nt	i	i	67	48	RORg counter=i
Cn1c(SCCc2ccccc2)nnc1-c1ccco1	nt	nt	nt	i	nt
O=C(Nc1nnc(-c2cccnc2)s1)c1cnc2ccccc2c1	nt	nt	nt	i	nt
CNC(=S)Nc1ccc(OC)c(OC)c1	i	i	i	i	nt
Cc1ccc(-c2nc(NC(=O)c3ccc(S(=O)(=O)N(CCC#N)CCC#N)cc3)sc2-c2ccccc2)cc1	i	i	i	26	18
O=C(CSc1nnc2c(n1)[nH]c1ccc(S(=O)(=O)N3CCOCC3)cc12)Nc1ccc(F)c(F)c1	i	i	i	44.6	i
CC[C@H](CCCCCCCn1ccc2ccccc21)CCC(=O)N(c1ccccc1)c1ccccc1	nt	nt	nt	i	nt
Cc1ccc(-n2c(N)c(C#N)c(-c3ccccc3)c(C#N)c2=O)cc1	i	i	i	22	62	RORg counter=i
COC(=O)C1=C(C(=O)OC)[C@@]2([C@@H](Cc3ccc(C)cc3)Nc3ccccc3)C=C[C@@H]1O2	nt	nt	nt	i	nt
CC(=O)Nc1ccc(Nc2cc(C)nc3c(-c4ccc(Cl)cc4)c(C)nn23)cc1	i	i	i	19	i
Cc1nc(N2CCC(C)CC2)c2c(C)c(C(=O)Nc3ccc(C)c(F)c3)sc2n1	i	i	i	46	32	RORg counter=i
CCc1nnc(NC(=O)CSc2nc(-c3ccc(F)cc3)cc(-c3ccccc3)c2C#N)s1	nt	i	i	38	i
N#C/C(=C\c1ccc(N2CCOCC2)o1)C(=O)NC1CCCCC1	i	i	i	i	nt
COc1cccc(C(=O)Nc2ccc(-c3nc4ccccc4o3)c(O)c2)c1	i	i	i	85.5	64.3	RORg counter=i
CCN(CC)C(=O)CSC(Nc1ccc(F)cc1)=C(C#N)C#N	i	i	i	i	nt
CCN(CC)C(=O)CC[C@H]1CC[C@]2(CCCN(Cc3cccnc3)C2)O1	nt	nt	nt	i	nt
COC(=O)c1ccc(S(=O)(=O)N2CCC(NC(=O)COc3ccc(F)cc3)CC2)cc1	nt	nt	nt	i	nt
Cc1nc(N2CCN(c3ccccn3)CC2)c2c(C)c(C(=O)Nc3c(C)cc(Br)cc3C)sc2n1	i	i	i	28	i
O=C(CN1C(=O)CCSc2ccccc21)Nc1ccc(F)cc1F	nt	nt	nt	i	nt
SMILES	NR2E3 ag-1	PG9 Ab binder	NR2E3 ag-2	Rev-erbA mod	NR1D1 mod conf	others
CC(=O)c1c(C)oc2ccc(N(C(C)=O)S(=O)(=O)c3ccc(F)cc3C)cc12	i	i	i	i	nt
CCn1c2ccccc2c2cc(NC(=O)c3cc(OC)c(OC)c(OC)c3)ccc21	i	i	i	i	nt
COC(=O)[C@]1(C)CCC[C@@]2(C)C3CC[C@@]4(C)C[C@]3(CCC21)CC4=NO (stereo not given in full)	i	i	i	17	i
CC(=O)OC1CC(C)(C)N(OC(=O)c2ccccc2)C(C)(C)C1	i	i	i	i	nt
Fc1ccc(-n2nnc(-c3cccnc3)n2)cc1	i	i	i	i	nt
COC(=O)C[C@@H]1CC[C@H]2[C@@H](COc3ccc(NC(=O)c4ccc(Cl)cc4)cc3C(=O)N2C)O1	nt	nt	nt	i	nt
CCc1ccc([C@@H]2C[C@H]3CN(Cc4ccccc4OC)C(=O)[C@]34CCCN24)cc1	i	i	i	53	i

Compound activity deposited in PubChem BioAssay by several laboratories.
